Measured values reported in ChEMBL document CHEMBL3352487, “Synthesis, antibacterial activity, and biological evaluation of formyl hydroxyamino derivatives as novel potent peptide deformylase inhibitors against drug-resistant bacteria” (Eur J Med Chem, 2014).
Converted amounts (≈) assume the structure as drawn.

How the values were obtained:
[1] = Clearance in Sprague-Dawley rat at 5 mg/kg, iv; type: ADME, organism-based; design: dose 5 mg/kg, route intravenous; conditions: in vivo
[2] = Fraction unbound in CD1 mouse plasma at 2 uM by equilibrium dialysis; type: ADME, cell-free
Procedure, shortened: (§1)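 Pooled CD-1 mouse plasma spiked to 2 µM final, equilibrium dialysis in triplicate against 100 mM PBS pH 7.4, 4 h at 37 °C with rotation; matrix-matched samples acetonitrile-precipitated, LC-MS/MS with internal standards. Unbound = free/total ×100; recovery = (free+total)/pre-dialysis ×100.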

Staphylococcus aureus [3] = experiment: Antimicrobial activity against Staphylococcus aureus ATCC 33591 in septicemia mouse model assessed as mortality of host at 5 mg/kg administered intragastrically measured after 14 days relative to control; type: functional; conditions: ATCC 33591, po, 336 h, route intragastric
Procedure, shortened: (§2)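 Septicemia model: outbred mice inoculated i.p. with a 90–100% lethal dose (5 × 10^6 CFU/mL) in 0.5 mL brain heart infusion broth with 5% mucin. Drug in 20% DMSO given intragastrically after infection at 5, 10 or 20 mg/kg, 0.1 mL. Six mice per dose; cumulative mortality over 14 days; ED50 derived.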

[4] = Half life in Sprague-Dawley rat at 25 mg/kg, po; type: ADME, organism-based; design: dose 25 mg/kg, route oral; conditions: in vivo
Staphylococcus aureus [5] = experiment: Antimicrobial activity against Staphylococcus aureus OXFORD after 24 hrs by broth microdilution method; type: functional
Procedure, shortened: (§3)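 Broth microdilution following NCCLS M7-A4, using ATCC strains and clinical isolates from a provincial hospital.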

Staphylococcus aureus [6] = experiment: Antimicrobial activity against Staphylococcus aureus ATCC 33591 in septicemia mouse model assessed as mortality of host at 10 mg/kg administered intragastrically measured after 14 days relative to control; type: functional; conditions: ATCC 33591, po, 336 h, route intragastric; procedure, shortened: as §2
Streptococcus pneumoniae [7] = experiment: Antimicrobial activity against Streptococcus pneumoniae N1387 after 24 hrs by broth microdilution method; type: functional; conditions: N1387, 24 h
Procedure, shortened: (§4)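 Broth microdilution following NCCLS M7-A4; ATCC strains and clinical isolates from a provincial hospital.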

Staphylococcus aureus [8] = experiment: Antimicrobial activity against methicillin-susceptible Staphylococcus aureus after 24 hrs by broth microdilution method; type: functional; procedure, shortened: as §4
[9] = Drug recovery in CD1 mouse plasma at 2 uM by equilibrium dialysis; type: ADME, cell-free; conditions: read-out: Drug recovery; procedure, shortened: as §1
Escherichia coli [10] = experiment: Antimicrobial activity against Escherichia coli isolate 2 after 24 hrs by broth microdilution method; type: functional; conditions: isolate 2, 24 h; procedure, shortened: as §4
[11] = Half life in Sprague-Dawley rat at 5 mg/kg, iv; type: ADME, organism-based; design: dose 5 mg/kg, route intravenous; conditions: in vivo
[12] = AUC (0 to t) in Sprague-Dawley rat at 5 mg/kg, iv; type: ADME, organism-based; design: dose 5 mg/kg, route intravenous; conditions: plasma
Haemophilus influenzae [13] = experiment: Antimicrobial activity against Haemophilus influenzae Q1 after 24 hrs by broth microdilution method; type: functional; conditions: Q1, 24 h; procedure, shortened: as §4
hERG (KCNH2) [14] = target: T1, hERG (KCNH2) (Homo sapiens, UniProt Q12809); experiment: Inhibition of human ERG at 1 uM
Moraxella catarrhalis = experiment: Antimicrobial activity against Moraxella catarrhalis 1502 after 24 hrs by broth microdilution method; type: functional; conditions: Moraxella catarrhalis, 1502, 24 h; procedure, shortened: as §4
Staphylococcus aureus [15] = experiment: Antimicrobial activity against Staphylococcus aureus ATCC 33591 in septicemia mouse model assessed as mortality of host at 20 mg/kg administered intragastrically measured after 14 days relative to control; type: functional; conditions: ATCC 33591, po, 336 h, route intragastric; procedure, shortened: as §2
Haemophilus influenzae [16] = experiment: Antimicrobial activity against Haemophilus influenzae H128 after 24 hrs by broth microdilution method; type: functional; conditions: H128, 24 h; procedure, shortened: as §4
Staphylococcus aureus [17] = experiment: Antimicrobial activity against Staphylococcus aureus WCUH29 after 24 hrs by broth microdilution method; type: functional; conditions: WCUH29, 24 h; procedure, shortened: as §4
Streptococcus pneumoniae [18] = experiment: Antimicrobial activity against Streptococcus pneumoniae 1629 after 24 hrs by broth microdilution method; type: functional; conditions: Streptococcus pneumoniae, 1629, 24 h; procedure, shortened: as §4
Staphylococcus aureus [19] = experiment: Antimicrobial activity against methicillin-resistant Staphylococcus aureus after 24 hrs by broth microdilution method; type: functional; procedure, shortened: as §3
[20] = Mean residence time (0 to t) in Sprague-Dawley rat at 25 mg/kg, po; type: ADME, organism-based; design: dose 25 mg/kg, route oral; conditions: in vivo
Enterococcus faecium = experiment: Antimicrobial activity against Enterococcus faecium X7501 after 24 hrs by broth microdilution method; type: functional; conditions: X7501, 24 h; procedure, shortened: as §4
Streptococcus pyogenes [21] = experiment: Antimicrobial activity against Streptococcus pyogenes 1308007P after 24 hrs by broth microdilution method; type: functional; procedure, shortened: as §4
Enterococcus faecalis = experiment: Antimicrobial activity against Enterococcus faecalis Isolate 1 after 24 hrs by broth microdilution method; type: functional; conditions: Isolate 1, 24 h; procedure, shortened: as §4
[22] = AUC (0 to infinity) in Sprague-Dawley rat at 25 mg/kg, po; type: ADME, organism-based; design: dose 25 mg/kg, route oral, time infinity; conditions: plasma
Streptococcus pneumoniae [23] = experiment: Antimicrobial activity against Streptococcus pneumoniae ERY2 after 24 hrs by broth microdilution method; type: functional; conditions: ERY2, 24 h; procedure, shortened: as §4
[24] = Cmax in Sprague-Dawley rat at 25 mg/kg, po; type: ADME, organism-based; design: dose 25 mg/kg, route oral; conditions: in vivo
[25] = Tmax in Sprague-Dawley rat at 25 mg/kg, po; type: ADME, organism-based; design: dose 25 mg/kg, route oral; conditions: in vivo
Escherichia coli [26] = experiment: Antimicrobial activity against Escherichia coli isolate 3 after 24 hrs by broth microdilution method; type: functional; conditions: isolate 3, 24 h; procedure, shortened: as §4
[27] = Protein binding in CD1 mouse plasma at 2 uM by equilibrium dialysis; type: ADME, cell-free; conditions: read-out: PPB (converted)
[28] = AUC (0 to infinity) in Sprague-Dawley rat at 5 mg/kg, iv; type: ADME, organism-based; design: time infinity, dose 5 mg/kg, route intravenous; conditions: plasma
Haemophilus influenzae [29] = experiment: Antimicrobial activity against AcrA-deficient Haemophilus influenzae H128 after 24 hrs by broth microdilution method; type: functional; conditions: H128, 24 h; procedure, shortened: as §4
[30] = Volume of distribution at steady state in Sprague-Dawley rat at 5 mg/kg, iv; type: ADME, organism-based; design: dose 5 mg/kg, route intravenous; conditions: in vivo, read-out: Vdss
Streptococcus pyogenes [31] = experiment: Antimicrobial activity against Streptococcus pyogenes 1307006P after 24 hrs by broth microdilution method; type: functional; procedure, shortened: as §4
Escherichia coli [32] = experiment: Antimicrobial activity against Escherichia coli isolate 1 after 24 hrs by broth microdilution method; type: functional; conditions: isolate 1, 24 h; procedure, shortened: as §4
[33] = tested on: Staphylococcus epidermidis; experiment: Antimicrobial activity against Staphylococcus epidermidis after 24 hrs by broth microdilution method; type: functional; procedure, shortened: as §4
hERG (KCNH2) [34] = target: T1, hERG (KCNH2); experiment: Inhibition of human ERG at 10 uM
Staphylococcus aureus [35] = experiment: Antimicrobial activity against Staphylococcus aureus after 24 hrs by broth microdilution method; type: functional; procedure, shortened: as §4
Staphylococcus aureus [36] = experiment: Antimicrobial activity against Staphylococcus aureus ATCC 33591 in septicemia mouse model administered intragastrically measured after 14 days; type: functional; conditions: ATCC 33591, po, 336 h
[37] = Mean residence time (0 to t) in Sprague-Dawley rat at 5 mg/kg, iv; type: ADME, organism-based; design: dose 5 mg/kg, route intravenous; conditions: in vivo
[38] = AUC (0 to t) in Sprague-Dawley rat at 25 mg/kg, po; type: ADME, organism-based; design: dose 25 mg/kg, route oral; conditions: plasma
[39] = Oral bioavailability in Sprague-Dawley rat at 25 mg/kg; type: ADME, organism-based; conditions: in vivo

T1 sequence (Q12809 whole entry): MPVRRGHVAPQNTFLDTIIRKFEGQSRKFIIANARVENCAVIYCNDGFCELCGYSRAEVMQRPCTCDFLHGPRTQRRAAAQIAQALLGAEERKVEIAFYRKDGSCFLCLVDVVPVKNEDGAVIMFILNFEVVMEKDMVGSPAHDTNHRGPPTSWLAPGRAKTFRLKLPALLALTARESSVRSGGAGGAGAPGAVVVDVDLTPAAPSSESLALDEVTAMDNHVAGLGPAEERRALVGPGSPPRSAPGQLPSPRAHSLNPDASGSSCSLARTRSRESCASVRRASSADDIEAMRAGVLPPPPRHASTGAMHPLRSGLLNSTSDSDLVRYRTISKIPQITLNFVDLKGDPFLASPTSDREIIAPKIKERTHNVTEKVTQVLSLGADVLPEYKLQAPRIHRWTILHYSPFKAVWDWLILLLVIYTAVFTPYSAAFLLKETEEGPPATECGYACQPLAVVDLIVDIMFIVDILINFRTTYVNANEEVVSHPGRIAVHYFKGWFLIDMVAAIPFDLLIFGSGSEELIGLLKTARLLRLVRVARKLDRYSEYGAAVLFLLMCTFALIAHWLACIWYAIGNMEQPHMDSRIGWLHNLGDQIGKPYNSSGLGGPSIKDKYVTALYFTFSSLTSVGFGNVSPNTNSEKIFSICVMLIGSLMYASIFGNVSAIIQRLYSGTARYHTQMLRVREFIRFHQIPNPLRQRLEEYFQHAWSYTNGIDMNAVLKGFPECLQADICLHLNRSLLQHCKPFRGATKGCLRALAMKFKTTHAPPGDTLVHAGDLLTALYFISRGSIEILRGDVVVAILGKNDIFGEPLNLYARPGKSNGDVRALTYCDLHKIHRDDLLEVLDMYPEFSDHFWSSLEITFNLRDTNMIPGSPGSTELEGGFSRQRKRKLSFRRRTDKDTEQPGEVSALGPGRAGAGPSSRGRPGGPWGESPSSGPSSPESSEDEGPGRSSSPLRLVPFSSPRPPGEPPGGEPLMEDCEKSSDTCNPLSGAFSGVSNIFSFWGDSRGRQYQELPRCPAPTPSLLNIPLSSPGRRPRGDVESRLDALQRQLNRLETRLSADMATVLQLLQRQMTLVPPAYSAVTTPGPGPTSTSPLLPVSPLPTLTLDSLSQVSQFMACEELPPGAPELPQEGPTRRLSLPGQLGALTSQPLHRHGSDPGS

What does the source list for `C=C1C[C@@H](C(=O)Nc2ncc(C)s2)N(C(=O)[C@H](CCCC)CN(O)C=O)C1`?
clearance [1]: 4.83 mL/min/kg; fraction unbound at 2 µM [2]: 0.01; mortality at 5 mg/kg (Staphylococcus aureus [3]): 83%; half-life [4]: 3.02 h; MIC (Staphylococcus aureus [5]): 0.5 µg/mL (≈ 1.27 µM); mortality at 10 mg/kg (Staphylococcus aureus [6]): 66%; MIC (Streptococcus pneumoniae [7]): 1 µg/mL (≈ 2.53 µM); MIC (Staphylococcus aureus [8]): 0.5 µg/mL (≈ 1.27 µM); recovery at 2 µM [9]: 93.7%; MIC (Escherichia coli [10]): 32 µg/mL (≈ 81.1 µM); half-life [11]: 3.21 h; AUC(0-t) [12]: 19800 ng·h/mL; MIC (Haemophilus influenzae [13]): 4 µg/mL (≈ 10.1 µM); inhibition at 1 µM (hERG (KCNH2) [14]): -0.35%; MIC (Moraxella catarrhalis): ≤ 0.06 µg/mL; mortality at 20 mg/kg (Staphylococcus aureus [15]): 50%; MIC (Haemophilus influenzae [16]): 4 µg/mL (≈ 10.1 µM); MIC (Staphylococcus aureus [17]): 0.125 µg/mL (≈ 0.317 µM); MIC (Streptococcus pneumoniae [18]): 2 µg/mL (≈ 5.07 µM); MIC (Staphylococcus aureus [19]): 0.0312 µg/mL (≈ 0.0791 µM); MRT last [20]: 3.41 h; MIC (Enterococcus faecium): 2 µg/mL (≈ 5.07 µM); MIC (Streptococcus pyogenes [21]): 2 µg/mL (≈ 5.07 µM); MIC (Enterococcus faecalis): 4 µg/mL (≈ 10.1 µM); AUC(0-inf) [22]: 58300 ng·h/mL; MIC (Streptococcus pneumoniae [23]): 2 µg/mL (≈ 5.07 µM); Cmax [24]: 15700 ng/mL; Tmax [25]: 0.688 h; MIC (Escherichia coli [26]): 64 µg/mL (≈ 162 µM); fraction unbound at 2 µM [27]: 0.01; AUC(0-inf) [28]: 19800 ng·h/mL; MIC (Haemophilus influenzae [29]): ≤ 0.06 µg/mL; Vd [30]: 0.571 L/kg; MIC (Streptococcus pyogenes [31]): 2 µg/mL (≈ 5.07 µM); MIC (Escherichia coli [32]): 64 µg/mL (≈ 162 µM); MIC [33]: 0.0625 µg/mL (≈ 0.158 µM); inhibition at 10 µM (hERG (KCNH2) [34]): -2.98%; MIC (Staphylococcus aureus [35]): 0.25 µg/mL (≈ 0.634 µM); ED50 (Staphylococcus aureus [36]): 19.6 mg/kg; MRT last [37]: 2.03 h; AUC(0-t) [38]: 58100 ng·h/mL; bioavailability [39]: 58.9%
